# Key:
# red blood cells of mice = experiment: Hemolytic assay; type: cell-based; conditions: 37 °C, 1 h, testing range up to 250 μg/mL
# MRSA [1] = experiment: Drug resistance study; type: cell-based, Staphylococcus aureus; conditions: 13 passages
# MRSA [2] = experiment: TEM study, MRSA; type: cell-based, Staphylococcus aureus; conditions: 6 μg/mL, 2 h
# Procedure, shortened: (§1)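 Cells were prepared at 10^6 CFU/mL as for MIC testing and treated with the test compound for 2 h at 37 °C; untreated controls ran alongside. Cells were pelleted, washed three times in PBS and resuspended in deionised water. They were dropped on grids, blotted, dried 30 s at 50 °C under vacuum, and imaged by TEM at 60 kV.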
# E. coli [3] = experiment: Fluorescence microscopy; type: cell-based, Escherichia coli; conditions: 2 × MIC, 2 h
# E. coli [4] = experiment: TEM study, E. coli; type: cell-based, Escherichia coli; conditions: 12 μg/mL, 2 h
# Procedure, shortened: as §1
# E. coli [5] = experiment: Inner membrane permeabilization; type: cell-based, Escherichia coli; conditions: 2-fold MIC
# Procedure, shortened: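 Mid-log E. coli was pelleted at 1000g, washed three times and resuspended to 10^6 CFU/mL in 5 mM HEPES/5 mM glucose (1:1). It was mixed with PI from a 10 μM solution. Fluorescence (ex 535, em 617 nm) was read every 2 min for about 8 min. The test compound was then added and reading continued for 12 min. The negative control received water. Three repeats.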
# E. coli [6] = experiment: Membrane depolarization study, DiSC3; type: cell-based, Escherichia coli; conditions: 0.5 ×, 1 ×, 2 × and 4 × MIC
# E. coli [7] = experiment: Time-kill study, E. coli; type: cell-based, Escherichia coli; conditions: concentrations of 24 and 48 μg/mL
# Procedure, shortened: (§2)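 Overnight TSB cultures (37 °C, shaking) were subcultured 6 h to mid-log phase. Suspensions at 10^6 CFU/mL were exposed to the test compound at 37 °C for 10, 30, 60 and 120 min (E. coli 12, 24, 48 μg/mL; MRSA 6, 12, 24, 48 μg/mL). Untreated bacteria served as controls. Samples were diluted (MRSA 10^2-fold, E. coli 10^4-fold) and plated on TSB agar for 20 h at 37 °C. Colonies were counted against time. Three repeats.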
# MRSA [8] = type: cell-based, Staphylococcus aureus; conditions: not told
# MRSA [9] = experiment: Time-kill study, MRSA; type: cell-based, Staphylococcus aureus; conditions: concentrations of 24 and 48 μg/mL
# Procedure, shortened: as §2
# [10] = test system: E. coli biofilm formation; experiment: Biofilm prevention study; type: cell-based; conditions: Escherichia coli, 48 h, read-out: Inhibition of E. coli biofilm formation
# MRSA [11] = experiment: Fluorescence microscopy; type: cell-based, Staphylococcus aureus; conditions: 2 × MIC, 2 h
smiles,measurement,setting,value
"CCCCCC(=O)N[C@@H](CCCCN)CN1CC(=O)N(c2ccc(N3CN(C[C@H](CCCCN)NC(=O)CCCCC)CC3=O)cc2)C1 [Compound 1, N,N'-((2S,2'S)-(1,4-Phenylenebis(4-oxoimidazolidine-3,1-diyl))-bis(6-aminohexane-1,2-diyl))dihexan amide]",Hemolysis (HC50),red blood cells of mice,>250 µg/mL
"CCCCCCCC(=O)N[C@@H](CCCCN)CN1CC(=O)N(c2ccc(N3CN(C[C@H](CCCCN)NC(=O)CCCCCCC)CC3=O)cc2)C1 [Compound 2, N,N'-((2S,2'S)-(1,4-Phenylenebis(4-oxoimidazolidine-3,1-diyl))-bis(6-aminohexane-1,2-diyl))dioctan amide]",Hemolysis (HC50),red blood cells of mice,>250 µg/mL
"CCCCCCCCCC(=O)N[C@@H](CCCCN)CN1CC(=O)N(c2ccc(N3CN(C[C@H](CCCCN)NC(=O)CCCCCCCCC)CC3=O)cc2)C1 [Compound 3, N,N'-((2S,2'S)-(1,4-Phenylenebis(4-oxoimidazolidine-3,1-diyl))-bis(6-aminohexane-1,2-diyl))bis(decanamide)]",Fold increase in MIC toward MRSA,MRSA [1],remained almost unchanged
same,Cell membrane morphology of MRSA (TEM),MRSA [2],their membrane was all dispersed
same,DAPI/PI staining of E. coli (membrane integrity),E. coli [3],blue and red fluorescence were all observed
same,Cell membrane morphology of E. coli (TEM),E. coli [4],their membrane was all dispersed
same,Inner membrane permeabilization of E. coli (PI fluorescence),E. coli [5],permeabilized fast
same,"Membrane depolarization, DiSC3(5) fluorescence intensity",E. coli [6],increase in a concentration-dependent manner
same,Hemolysis (HC50),red blood cells of mice,>250 µg/mL
same,Time required for eradicating E. coli,E. coli [7],30 min
same,Inner membrane permeabilization of MRSA (PI fluorescence),MRSA [8],permeabilized fast
same,Time to thoroughly eliminate MRSA,MRSA [9],≤ 60 min
same,inhibition at 3 µg/mL,[10],> 55%
same,DAPI/PI staining of MRSA (membrane integrity),MRSA [11],blue and red fluorescence were all observed
"CCCCCCCCCCCC(=O)N[C@@H](CCCCN)CN1CC(=O)N(c2ccc(N3CN(C[C@H](CCCCN)NC(=O)CCCCCCCCCCC)CC3=O)cc2)C1 [Compound 4, N,N'-((2S,2'S)-(1,4-Phenylenebis(4-oxoimidazolidine-3,1-diyl))-bis(6-aminohexane-1,2-diyl))didodecanamide]",Hemolysis (HC50),red blood cells of mice,>250 µg/mL
"CCCCCCCCCCCCCC(=O)N[C@@H](CCCCN)CN1CC(=O)N(c2ccc(N3CN(C[C@H](CCCCN)NC(=O)CCCCCCCCCCCCC)CC3=O)cc2)C1 [Compound 5, N,N'-((2S,2'S)-(1,4-Phenylenebis(4-oxoimidazolidine-3,1-diyl))-bis(6-aminohexane-1,2-diyl))ditetradecanamide]",Hemolysis (HC50),red blood cells of mice,>250 µg/mL
"CCCCCCCCCCCCCCCC(=O)N[C@@H](CCCCN)CN1CC(=O)N(c2ccc(N3CN(C[C@H](CCCCN)NC(=O)CCCCCCCCCCCCCCC)CC3=O)cc2)C1 [Compound 6, N,N'-((2S,2'S)-(1,4-Phenylenebis(4-oxoimidazolidine-3,1-diyl))-bis(6-aminohexane-1,2-diyl))dipalmitamide]",Hemolysis (HC50),red blood cells of mice,>250 µg/mL
"NCCCC[C@@H](CN1CC(=O)N(c2ccc(N3CN(C[C@H](CCCCN)NC(=O)CC45C[C@H]6C[C@@H](C4)C[C@@H](C5)C6)CC3=O)cc2)C1)NC(=O)CC12C[C@H]3C[C@@H](C1)C[C@@H](C2)C3 [Compound 7, N,N'-((2S,2'S)-(1,4-Phenylenebis(4-oxoimidazolidine-3,1-diyl))-bis(6-aminohexane-1,2-diyl))bis(2-((3S,5S,7S)-adamantan-1-yl)-acetamide)]",Hemolysis (HC50),red blood cells of mice,>250 µg/mL
"NCCCC[C@@H](CN1CC(=O)N(c2ccc(N3CN(C[C@H](CCCCN)NC(=O)Cc4ccc5ccccc5c4)CC3=O)cc2)C1)NC(=O)Cc1ccc2ccccc2c1 [Compound 8, N,N'-((2S,2'S)-(1,4-Phenylenebis(4-oxoimidazolidine-3,1-diyl))-bis(6-aminohexane-1,2-diyl))bis(2-(naphthalen-2-yl)acetamide)]",Hemolysis (HC50),red blood cells of mice,>250 µg/mL
"NCCCC(=O)N[C@@H](Cc1ccccc1)CN1CC(=O)N(c2ccc(N3CN(C[C@H](Cc4ccccc4)NC(=O)CCCN)CC3=O)cc2)C1 [Compound 9, N,N'-((2S,2'S)-(1,4-Phenylenebis(4-oxoimidazolidine-3,1-diyl))-bis(3-phenylpropane-1,2-diyl))bis(4-aminobutanamide)]",Hemolysis (HC50),red blood cells of mice,>250 µg/mL
"CCCCCCCCCC(=O)N[C@@H](Cc1ccccc1)CN1CC(=O)N(c2ccc(N3CN(C[C@H](Cc4ccccc4)NC(=O)CCCCCCCCC)CC3=O)cc2)C1 [Compound 10, N,N'-((2S,2'S)-(1,4-Phenylenebis(4-oxoimidazolidine-3,1-diyl))-bis(3-phenylpropane-1,2-diyl))bis(decanamide)]",Hemolysis (HC50),red blood cells of mice,>250 µg/mL
"CCCCCCCCCC(=O)N[C@@H](CCCCN)CNCC(=O)Nc1ccc(NC(=O)CNC[C@H](CCCCN)NC(=O)CCCCCCCCC)cc1 [Compound 11, N,N'-((2S,2'S)-(((1,4-Phenylenebis(azanediyl))bis(2-oxoethane-2,1-diyl))bis(azanediyl))bis(6-aminohexane-1,2-diyl))bis-(decanamide)]",Hemolysis (HC50),red blood cells of mice,>250 µg/mL
"CCn1cc(C(=O)O)c(=O)c2cc(F)c(N3CCNCC3)cc21 [norfloxacin, reference compound]",Fold increase in MIC toward MRSA,MRSA [1],more than 22 fold
